According to ChEMBL document CHEMBL3792306, “Antichagasic and trichomonacidal activity of 1-substituted 2-benzyl-5-nitroindazolin-3-ones and 3-alkoxy-2-benzyl-5-nitro-2H-indazoles” (Eur J Med Chem, 2016):

Columns and labels:
Trypanosoma cruzi [1] = experiment: Antichagasic activity against Trypanosoma cruzi CL-B5 epimastigotes […] assessed as growth inhibition after 72 hrs by beta galactosidase reporter gene assay; format: functional, organism-based
Outline: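 Then CPRG (200 µM final, pH 7.4) in Triton X-100 added for 3 h at 37 °C, A595 read. Triplicates, three independent runs; IC50 from dose–response of %growth inhibition, mean ± SD.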

[2] = Cytotoxicity against african green monkey Vero cells assessed as inhibition of cell growth after 24 hrs by resazurin dye based fluorescence assay; settings: chlorocebus sabaeus
Outline: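 Vero CCL-81 cells (50,000/well, RPMI with 10% FBS) attached 6 h at 37 °C, then 24 h with compound. Resazurin added for 3 h, fluorescence at ex 535/em 590 nm. Triplicates in two independent assays; CC50 and 95% confidence limits by probit analysis.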

[3] = Selectivity index, ratio of LC50 for mouse L929 cells to IC50 for Trypanosoma cruzi CL-B5 lacZ epimastigotes […]; format: toxicity, cell-based; settings: read-out: Ratio LC50/IC50
Outline: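 SI = LC50 (L929, 48 h resazurin) / epimastigote IC50. […] CPRG (200 µM final, 0.9% Triton X-100, pH 7.4) added for 3 h at 37 °C, A595 read. Triplicates, n = 3; IC50 from %EGI curves.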

[4] = Cytotoxicity against african green monkey Vero cells assessed as inhibition of cell growth at 300 uM after 24 hrs by resazurin dye based fluorescence assay; settings: chlorocebus sabaeus, read-out: Activity
Trichomonas vaginalis [5] = experiment: Trichomonacidal activity against metronidazole-resistant Trichomonas vaginalis IR78 trophozoites after 24 hrs by resazurin dye based fluorescence assay; format: functional, organism-based; settings: IR78, 24 h
Outline: (§1)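 Trophozoites in TYM with 10% FBS, 37 °C, 5% CO₂, seeded at 10⁵/mL in glass tubes. After 5 h, compounds added at 9.37–300 µM final (DMSO <0.2%). Viability read by resazurin fluorimetry after 24 h at 37 °C. Metronidazole 25 µM as reference. At least two runs in triplicate; IC50 with 95% limits by probit.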

Trichomonas vaginalis [6] = experiment: Trichomonacidal activity against metronidazole-sensitive Trichomonas vaginalis JH31A#4 trophozoites after 24 hrs by resazurin dye based fluorescence assay; format: functional, organism-based; settings: JH31A#4, 24 h; outline: as §1
[7] = Selectivity index, ratio of CC50 for african green monkey Vero cells to IC50 for metronidazole-resistant Trichomonas vaginalis IR78 trophozoites; format: functional
Outline: (§2)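 Selectivity index = Vero CC50 (24 h resazurin, probit) divided by trophozoite IC50 (24 h resazurin, probit) for the named T. vaginalis isolate.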

[8] = Cytotoxicity against mouse L929 cells after 48 hrs by resazurin assay; format: cell-based; settings: read-out: LC50
Outline: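 L929 fibroblasts, 15×10^3 cells/well in MEM, attached 3 h. Exposed to compounds for 48 h at 37 °C, 5% CO2. Resazurin (2 mM solution in PBS) added for 3 h; fluorescence read at 535/590 nm to give % cytotoxicity. Triplicate wells, three independent runs. LC50 taken from concentration vs %C curves, mean ± SD.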

[9] = Selectivity index, ratio of CC50 for african green monkey Vero cells to IC50 for metronidazole-sensitive Trichomonas vaginalis JH31A#4 trophozoites; format: functional; outline: as §2
[10] = Cytotoxicity against mouse Cardiomyocytes after 48 hrs by Prestoblue assay; design: species or system Cardiomyocyte; settings: read-out: LC50
Outline: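 Primary embryonic cardiac cells from Swiss mice, grown in DMEM with CaCl2, L-glutamine, 5% FBS and chick embryo extract. Seeded at 6×10^4 cells/well on gelatin, pre-incubated 24 h, then exposed to compounds for 48 h at 37 °C, 5% CO2. Morphology and contractility checked by light microscopy. PrestoBlue added for 5 h, absorbance read at 570/600 nm. Triplicates, n = 3; LC50 from dose–response, mean ± SD.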

[11] = Selectivity index, ratio of LC50 for mouse L929 cells to IC50 for Trypanosoma cruzi CL-B5 lacZ amastigotes in mouse L929 cells; format: toxicity, cell-based; settings: read-out: Ratio LC50/IC50
Outline: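 SI = LC50 (L929, 48 h resazurin) / amastigote IC50. Amastigotes: L929 cells (10,000/well, MEM) infected overnight at 33 °C with CL-B5 lacZ tissue-culture trypomastigotes (1:6 cell:parasite), washed, then exposed to compounds for 7 days. CPRG (400 µM final, 3% Triton X-100, pH 7.4) added for 3 h at 37 °C, A595 read. Triplicates; IC50 from %AGI curves. Assayed only when epimastigote SI warranted.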

Trypanosoma cruzi [12] = experiment: Antichagasic activity against Trypanosoma cruzi Y strain amastigotes in mouse cardiomyocytes assessed as growth inhibition after 48 hrs by giemsa staining based assay; format: functional, organism-based
Outline: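 Primary embryonic Swiss mouse cardiac cells (100,000/well on gelatin-coated coverslips) infected 24 h with Y strain bloodstream trypomastigotes (1:10), washed, then 48 h with compound in DMEM. Bouin-fixed, Giemsa-stained. Infected cells and parasites per infected cell scored in 400 cells in duplicate; endocytic index = product. IC50 from %EI curves, mean ± SD.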

Trypanosoma cruzi [13] = experiment: Antichagasic activity against Trypanosoma cruzi CL-B5 intracellular amastigotes in mouse L929 cells assessed as growth inhibition after 7 days by beta galactosidase reporter gene assay; format: functional, organism-based; settings: CL-B5, L929, 168 h
Outline: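 L929 fibroblasts (10,000/well, MEM) infected overnight at 33 °C, 5% CO₂ with CL-B5 lacZ tissue-culture trypomastigotes (1:6 cell:parasite). Washed, then 7 days with compound in fresh MEM. CPRG (400 µM final, pH 7.4) in 3% Triton X-100 for 3 h at 37 °C, A595. Triplicates; IC50 from %amastigote growth inhibition curves, mean ± SD.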

Trypanosoma cruzi [14] = experiment: Antichagasic activity against Trypanosoma cruzi Tulahuen amastigotes in mouse L929 cells assessed as growth inhibition after 96 hrs by beta galactosidase reporter gene assay; format: functional, organism-based; settings: L929, 96 h
Outline: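 L929 cells (4000/well, RPMIS) held 24 h at 37 °C, then exposed 2 h to Tulahuen C4 lacZ trypomastigotes (1:10). Infection established 48 h, then compounds for 96 h at 37 °C, 5% CO₂. 500 µM CPRG in 0.5% Nonidet P40 for 18 h, A570. Triplicates; IC50 from %inhibition curves, mean ± SD.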

Trypanosoma cruzi [15] = experiment: Antichagasic activity against Trypanosoma cruzi Y strain epimastigotes […] assessed as growth inhibition after 48 hrs by resazurin assay; format: functional, organism-based
Outline: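 Y strain epimastigotes (3 × 10⁶/mL, log phase, pre-grown overnight at 28 °C) exposed 48 h at 28 °C, cell-free. Resazurin added for 5 more h, fluorescence read at ex 535/em 590 nm. Triplicates, three independent runs; IC50 from %growth inhibition curves, mean ± SD.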

Row | Compound | IC50 (Trypanosoma cruzi [1]) [µM] | CC50 at 24 h [2] [µM] | selectivity ratio [3] | inhibition at 24 h, 300 µM [4] [%] | IC50 (Trichomonas vaginalis [5]) [µM] | IC50 (Trichomonas vaginalis [6]) [µM] | Ratio CC50/IC50 [7] | CC50 at 48 h [8] [µM] | Ratio CC50/IC50 [9] | CC50 at 48 h [10] [µM] | selectivity ratio [11] | IC50 (Trypanosoma cruzi [12]) [µM] | IC50 (Trypanosoma cruzi [13]) [µM] | IC50 (Trypanosoma cruzi [14]) [µM] | IC50 (Trypanosoma cruzi [15]) [µM]
1 | O=[N+]([O-])c1ccc2nn(Cc3ccccc3)c(OCCCBr)c2c1 | 39 | 539 | 1.51 | < 20 | 39.1 | 18.6 | 13.8 | 59 | 29 |  |  |  |  |  | 
2 | O=C(Cn1ccnc1[N+](=O)[O-])NCc1ccccc1 [BENZNIDAZOLE] | 22.7 |  | > 11.3 |  |  |  |  | > 256 |  | > 100 | > 376 | 1.77 | 0.68 | 1.66 | 
3 | O=c1c2cc([N+](=O)[O-])ccc2n(CCO)n1Cc1ccccc1 | 1.58 | > 300 | > 162 | < 20 |  | 17.9 |  | > 256 | >16.7 | > 100 | > 1160 | 0.6 | 0.22 | 0.81 | 3.18
